Legend:
[1] = target: T1, Human immunodeficiency virus type 1 integrase (Human immunodeficiency virus 1, UniProt Q7ZJM1); experiment: Inhibition of strand transfer catalytic activity HIV1 integrase
Procedure, shortened: (§1)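 Wild-type HIV-1 IN (200 nM final) preincubated with inhibitor for 30 min at 30 °C. Buffer: 25 mM MOPS pH 7.2, 7.5 mM MnCl2, 50 mM NaCl, 10% DMSO, BSA and reducing agents. Reactions were quenched with formamide dye. IC50 was taken from log concentration versus percent inhibition.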

[2] = target: T1, Human immunodeficiency virus type 1 integrase; experiment: Inhibition of 3'-processing catalytic activity HIV1 integrase; procedure, shortened: as §1
[3] = tested on: CEM-SS; experiment: Cytotoxicity against human T cell line CEM-SS; format: functional
Procedure, shortened: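 Uninfected CEM-SS cells were exposed to serial compound dilutions on the same plate as the antiviral test, at 37 °C with 5% CO2 for 6 days. Viability was measured by XTT (0.2 mg/mL, 4 h) absorbance at 450 nm.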

[4] = tested on: Human immunodeficiency virus 1; experiment: Antiviral activity in human T cell line CEM-SS infected with HIV1; format: functional, organism-based
Procedure, shortened: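 CEM-SS cells at 5×10^3/well were infected with HIV-1 RF (MOI 0.3), and serial compound dilutions were added immediately. Cells were kept at 37 °C with 5% CO2 for 6 days. Viability was read by XTT (0.2 mg/mL, 4 h) absorbance at 450 nm.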

T1 sequence (Q7ZJM1 whole entry): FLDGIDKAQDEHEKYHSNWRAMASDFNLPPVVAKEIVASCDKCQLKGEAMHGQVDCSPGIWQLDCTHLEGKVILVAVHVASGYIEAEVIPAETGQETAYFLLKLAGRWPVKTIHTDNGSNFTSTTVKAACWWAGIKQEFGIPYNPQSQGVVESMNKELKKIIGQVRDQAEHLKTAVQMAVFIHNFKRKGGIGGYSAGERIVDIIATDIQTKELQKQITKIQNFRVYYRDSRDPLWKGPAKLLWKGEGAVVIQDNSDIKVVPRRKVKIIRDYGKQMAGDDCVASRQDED

EC50 ([4]; Human immunodeficiency virus 1, T-cell, read-out: EC50) | SMILES | IC50 [1] | IC50 [2] | CC50 [3] | EC50 ([4]; t cell line)
– | O=C(CSc1nc2ccccc2n1Cc1ccccc1)N/N=C/c1cc(Br)ccc1O | 51 µM | 60 µM | Toxic | –
– | Cc1ccc(S(=O)(=O)Nc2ccccc2/N=C/c2sc3ccccc3c2O)cc1 | 68 µM | 88 µM | – | –
– | O=C(/C=C/c1ccc(-c2ccccc2[N+](=O)[O-])o1)Nc1ccc(O)c(-c2nc3ccccc3o2)c1 | 63 µM | 23 µM | – | –
– | COc1ccc(CCNC(=O)CC(=O)N/N=C/c2ccco2)cc1OC | 90 µM | > 100 µM | Toxic | –
– | Cc1ccc(C(=O)C2=C(O)C(=O)N(CCCc3c[nH]cn3)C2c2ccc(Cl)cc2)cc1 (configuration not stated) | 67 µM | 93 µM | – | –
– | CC(=O)c1cc(C(=O)CC(=O)Nc2cccc([N+](=O)[O-])c2)sc1Nc1ccccc1 | 29 µM | 97 µM | – | –
– | O=C(CC1Sc2ccccc2NC1=O)Nc1cccc(C(=O)O)c1 (configuration not stated) | 71 µM | 79 µM | – | –
– | CC(=O)c1cc(C(=O)CC(=O)Nc2ccc([N+](=O)[O-])cc2)sc1Nc1ccccc1 | 28 µM | 80 µM | – | –
– | COc1ccc2oc(=O)c(-c3csc(N/N=C/c4ccccc4O)n3)cc2c1 | 10 µM | 30 µM | – | Not Active
– | COc1cc(/C=N/NC2=NC(=O)C(CC(=O)Nc3ccc(Cl)c(Cl)c3)S2)ccc1O (configuration not stated) | 38 µM | 89 µM | Toxic | –
– | Oc1ccccc1/C=N/CC(O)C/N=C/c1ccccc1O | 61 µM | 97 µM | – | –
– | O=C(/C=C/c1ccco1)NC(=S)Nc1ccccc1O | 28 µM | 57 µM | Toxic | –
– | O=C(N/N=C/c1ccc(/C=N/NC(=O)c2cc(O)cc(O)c2)cc1)c1cc(O)cc(O)c1 | 56 µM | 76 µM | – | –
– | COC(=O)c1ccc(C(=O)OC)c(NC(=O)c2ccc(C)c([N+](=O)[O-])c2)c1 | > 100 µM | 92 µM | – | –
– | O=C(CSc1nc(O)cc(CSc2ccc(Cl)cc2)n1)Nc1ccc(Cl)cc1Cl | – | – | Toxic | –
104 µM | O=C(Cc1ccccc1)Nc1cc(C(=O)O)c(NC(=O)Cc2ccccc2)cc1C(=O)O | 7 µM | 9 µM | > 400 µM | –
– | O=C(O)c1cc(NC(=O)c2cccc3ccccc23)c(C(=O)O)cc1NC(=O)c1cccc2ccccc12 | 21 µM | 28 µM | – | –
– | COc1ccc(C(=O)Nc2ccc(O)c(-c3nc4ccccc4o3)c2)cc1[N+](=O)[O-] | 7 µM | 6 µM | – | –

EC50 ([4]; Human immunodeficiency virus 1, T-cell, read-out: EC50) | SMILES | IC50 [1] | IC50 [2] | CC50 [3] | EC50 ([4]; t cell line)
– | CCOC(=O)c1c(-c2ccccc2)csc1NC(NC(=O)c1ccco1)C(=O)c1ccc(C)cc1 (configuration not stated) | 79 µM | > 100 µM | – | –
– | O=C(CSc1nc(CSc2ccc(Cl)cc2)cc(=O)[nH]1)Nc1ccc(Cl)cc1Cl | 24 µM | 34 µM | – | –
– | CC(=O)c1cc(C(=O)CC(=O)Nc2ccccc2)sc1Nc1ccccc1 | > 100 µM | > 100 µM | – | –
– | O=C(O)C(Cc1c[nH]c2ccccc12)NS(=O)(=O)c1ccccc1[N+](=O)[O-] (configuration not stated) | 56 µM | 88 µM | – | –
– | O=C(Nc1ccc(O)c(-c2nc3ccccc3o2)c1)c1cccc2ccccc12 | 6 µM | 14 µM | – | –
– | O=C(c1ccccc1)c1cc(Br)ccc1NC(=O)c1nc[nH]c1C(=O)O | 17 µM | 16 µM | – | –
– | CCOC(=O)CCc1cc(C(=O)OCC)c(CCC(=O)OCC)cc1C(=O)OCC | 94 µM | > 100 µM | – | –
– | Cc1ccc(C(=O)N/C(=C/c2ccc(-c3ccc(Cl)cc3Cl)o2)C(=O)NCCCO)cc1 | 85 µM | > 1000 µM | – | –
– | COc1ccc(N(CC(=O)N/N=C/c2c(O)ccc3ccccc23)S(C)(=O)=O)cc1Cl | 59 µM | 95 µM | – | –
– | O=C(/N=N/c1c(O)[nH]c2ccc(F)cc12)/C(=C/C=C/c1ccccc1)NC(=O)c1ccccc1 | 38 µM | 60 µM | Toxic | –
– | Cc1[nH]n(-c2ccccc2)c(=O)c1C(c1ccc(O)c(O)c1)c1c(C)n(C)n(-c2ccccc2)c1=O (configuration not stated) | 31 µM | 89 µM | Toxic | –
– | O=C(Nc1ccc(O)c(-c2nc3cc(Cl)ccc3o2)c1)c1cccnc1 | 10 µM | 61 µM | – | Not Active
– | O=C(/C=C(\O)c1ccc(Cl)cc1)C(=O)/N=N/c1c(O)[nH]c2ccc(Br)cc12 | 28 µM | 42 µM | Toxic | –
– | O=C(/C=C/c1ccc(Cl)cc1)Nc1ccc(NC(=O)c2ccco2)cc1 | 91 µM | 90 µM | – | –
– | CCSc1nnc(N2C(=O)c3ccc(C(=O)c4ccc(C(=O)O)cc4)cc3C2=O)s1 | 65 µM | 98 µM | – | –
– | CC(C)Cn1c(=O)c(C(=O)Nc2ccccc2S(N)(=O)=O)c(O)c2ccccc21 | 16 µM | 40 µM | – | Not Active
– | O=C(N/N=C/c1cc(Br)ccc1O)/C(=C/C=C/c1ccccc1)NC(=O)c1ccccc1 | 23 µM | 90 µM | Toxic | –
